Measurements: PubChem BioAssay AID602407 (Southern Research Specialized Biocontainment Screening …, 2012)
Calls of active or inactive are those of the source.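 Rule for the calls: active = inhibition of 30% or more at any tested concentration; inactive = the rest.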

target: Cytosol aminopeptidase (Homo sapiens) (UniProt P28838); assay: HuM17LAP enzyme activity inhibition – biochemical, QFRET fluorogenic substrate, counter-screen for PfM17LAP inhibitor project, dose response (AID 602407); conditions: recombinant human M17LAP, H-Leu-NHMec fluorogenic cleavage
Procedure, shortened: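 system = recombinant human M17LAP enzyme | dosing = ten twofold steps from 100 µM, 2% DMSO | times = 90 min reaction, room temperature | technique = fluorescence of released NHMec, excitation 370 nm, emission 460 nm | read-out basis = % inhibition and IC50 from constrained four-parameter fit | controls = full reaction and enzyme-free controls | replicates = triplicates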

Sequence of Cytosol aminopeptidase (Homo sapiens) (P28838 whole entry, looked up): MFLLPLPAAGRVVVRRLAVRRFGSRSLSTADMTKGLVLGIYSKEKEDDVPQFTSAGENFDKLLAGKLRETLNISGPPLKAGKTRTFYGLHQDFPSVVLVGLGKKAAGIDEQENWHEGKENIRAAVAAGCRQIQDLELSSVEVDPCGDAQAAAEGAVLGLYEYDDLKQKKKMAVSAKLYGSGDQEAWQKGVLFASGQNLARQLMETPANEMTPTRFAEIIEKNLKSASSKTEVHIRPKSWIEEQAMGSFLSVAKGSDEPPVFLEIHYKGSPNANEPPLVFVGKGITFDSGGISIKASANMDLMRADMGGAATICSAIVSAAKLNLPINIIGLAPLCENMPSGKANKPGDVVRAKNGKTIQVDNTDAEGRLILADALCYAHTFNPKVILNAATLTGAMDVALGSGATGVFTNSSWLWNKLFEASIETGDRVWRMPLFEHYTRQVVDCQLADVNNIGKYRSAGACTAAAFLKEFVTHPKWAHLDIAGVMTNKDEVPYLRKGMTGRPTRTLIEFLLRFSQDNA

IC50 [nM] | Compound
530 | CCCCOc1ccc(C(C)C(=O)NO)cc1 (stereo not drawn)
380 | CCC(C)Oc1ccc(CC(=O)NO)cc1 (stereo not drawn)
490 | CCCOc1ccc(CC(=O)NO)cc1

Continued, compound first:

Compound | IC50 [nM]
O=C(NO)c1ccc2ccccc2c1 | 8380
CCCCOc1cccc(CC(=O)NO)c1 | 2770

same assay, conditions: recombinant human M17LAP, H-Leu-NHMec fluorogenic cleavage; at 100 µM (top of the series)

inhibition | Compound
inactive | CCCCOc1ccc(C(C)(C)C(=O)NO)cc1
inactive | CCCCOc1ccc(CN(O)C(C)=O)cc1
inactive | CCCCOc1ccc(CN(O)C(=O)c2ccccc2)cc1
inactive | CCCCOc1cccc(CC(=O)OC)c1
inactive | CCCCOc1ccc(C(C)C(=O)OC)cc1 (stereo not drawn)

More lines, now with the values behind:

Compound | inhibition
CCCOc1ccc(CC(=O)O)cc1 | inactive
CCCCOc1ccc(C(C)(C)C(=O)O)cc1 | inactive
CN(C)CCOc1ccc(CC(=O)O)cc1 | inactive
